According to the EternaBench riboswitch data:

Test system: MS2 coat protein
Assay: apparent Kd, MS2 coat protein; higher = weaker binding; RNA-MaP array; FMN 200 µM where present
How it was run: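 Binding was read on Illumina sequencing-chip clusters where stalled E. coli RNA polymerase had transcribed each design. A titration of SNAP-549-labelled MS2 coat protein began at 0.7 or 1.5 nM and doubled to 3 µM, once without ligand and once with constant ligand, in 100 mM Tris-HCl pH 7.5, 80 mM KCl, 4 mM MgCl2, BSA, DTT, yeast tRNA and Tween-20. The apparent Kd is the median of filtered per-cluster binding-curve fits, based on green signal normalised to red-channel RNA signal and control-cluster median Fmax.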

[1] = designed as: ON switch for flavin mononucleotide, no ligand
[2] = ligand present: flavin mononucleotide, designed as: ON switch for flavin mononucleotide
[3] = designed as: OFF switch for flavin mononucleotide, no ligand
[4] = ligand present: flavin mononucleotide, designed as: OFF switch for flavin mononucleotide

Row | Sequence | apparent Kd [1] | apparent Kd [2] | apparent Kd [3] | apparent Kd [4]
1 | GACUUGGCUACAUGAGGAUCACCCAUGUUUGACUGGAUCGAUCAGGAUAUAGUGAUUUGCAACAAUUAGAAGGGAUAUUUACGG | 49.8 nM | 51.6 nM | – | –
2 | AACAGUACAGGAUAUACAUGAGGAUCACCCAUGUGAAGAAUAAGUGGCGUACCACAAAGUAGAAGGGUACUGGA | – | – | 29.3 nM | 120 nM
3 | AGCGCUACGGAAUCAAGGGCAGGCAGAAGGAGCACAUGAGGAUCACCCAUGUGAUCCAGGGAUGGCUAGGAUAUGCGCGCCACG | – | – | 26.4 nM | 26.5 nM
4 | CAUGUCCUCACAGGAUAUGCACCACUUUGUGGUGCAGAAGGGUGAAUACAUGAGGAUCACCCAUGUGGACAUGAUAUAUUUAAU | 1140 nM | 72.2 nM | – | –
5 | GCACUCAAGUUAGGAUAUGGACCAGAAACUGGUCCAGAAGGAACAUGGGAACAUGAGGAUCACCCAUGUUCCAGAAACGAGUGC | 840 nM | 186 nM | – | –
6 | UGGUACUAGGGAGGAUAUGGGAAGAUACAUGAGGAUCACCCAUGUUUAAGAAUGCCGAGAGGCAACUAGAAGGCCCUAGUACGU | 434 nM | 19.6 nM | – | –
7 | AACAGGACAGGAUAUACAUGAGGAUCACCCAUGUGAGAAUUAAGCAGCGUACCACACAGUAGAAGGGUCAUGGA | – | – | 46.7 nM | 40 nM
8 | CGGUAACAUGAGGAUCACCCAUGUGAGGAUAUCGUACGUUCGUCGAAAGACGAUCGUACGAGAAGGCAUGACCG | – | – | 47.5 nM | 22.2 nM
9 | AUCAGCUCGUCAGGAUAUACGUCACUGCGUCAGCAGUGUGGUGAGAUCACAUGAGGAUCACCCAUGUAGAAGGGACGAGCUGAU | – | – | 376 nM | 300 nM
10 | CGGUCUUGCAACUAUUUGUUUCACAUGAGGAUCACCCAUGUCAGAAGGAGGUGCGUCUAUUAGACCUAGGAUAUGACGUGUAAG | – | – | 15.5 nM | 26 nM
11 | AUAAUGAGAGGAUAUACAUGAGGAUCACCCAUGUUUUUAUCACGUCGUGCUCCAUUACGUAGAAGGCUCAUUUA | – | – | 36.3 nM | 53.7 nM
12 | CCGACCCAAGGAUAUUGUACUGCUGACAUGAGGAUCACCCAUGUAUGUUAACUCGGCCGACGAGAAGGUGGCGACA | – | – | 26.8 nM | 23.9 nM
13 | ACUAUACGAGGAUAUACUGUCGGGCCUCGGACAUACAUACGACAUGAGGAUCACCCAUGUAGAAGGCGUUUACU | – | – | 30.4 nM | 68.4 nM
14 | CUUUUGUGAGGAUAUUCGUAGUAGGGUCAUGGCAUUAUUAUGGAGAAGGCACAUGAGGAUCACCCAUGUACCUU | – | – | 19.7 nM | 27.5 nM
15 | AGCUUGAGAGGAUAUACUUGAGUGAUAAAAGUCUGAUAACUACAUGAGGAUCACCCAUGUAGAAGGCUCUAGCA | – | – | 18.3 nM | 47.8 nM
16 | GACAUUGACAAGAAGGCAAACAUGAGGAUCACCCAUGUUCUGCAUGUAUAUUGAGGAUAUUGCCAAUGCAUGUGGAUCACCCAA | – | – | 6.63 nM | 10.8 nM
17 | GUAGCAUACCGAGGAUAUUCAGGGCGUGGAUAUACAUGAGGAUCACCCAUGUGGCGGAAGCCUAGGGAGAAGGCGGGCUGCUAC | 21.6 nM | 16.3 nM | – | –
18 | AAAAAGUCAGGAUAUACAUGAGGAUCACCCAUGUAAAAAAAAGGGAAAAAAAAAAAGGGUAGAAGGGACGAAAA | – | – | 37.8 nM | 33 nM
19 | GCCAUCGUAUGAGGAUAUGGCACCGAAACGGUGCCAGAAGGCAUGUCUAUAGACAUGAGGAUCACCCAUGUGUUAUCGAUGGCA | 146 nM | 14.8 nM | – | –
20 | UUAUAUAAUGUGAGGAUAUGCUGGUCGAGAGAUCAGCAGAAGGCACAUGAGGAUCACCCAUGUAGUAAAUUUUA | – | – | 22.5 nM | 25.9 nM
21 | UGUCGGAGCAGAGGAUAUACAUGAGGAUCACCCAUGUAAAUGGAAUAAGCCUGGAAACAGGCAAUGUAGAAGGCUGCUCCGACA | – | – | 69 nM | 628 nM
22 | GUACCUUAUGAGAAGGCGAUCAUUAAACAUGAUCGAGGAUAUCAUGAAAACAUGAGGAUCACCCAUGUAUGGGUAUUAUGGUAC | 33.6 nM | 16.4 nM | – | –
23 | GUCAGCUCGUGAGGAUAUACAACACUGCUUCGGCAGUGUAUUAAGCUCACAUGAGGAUCACCCAUGUAGAAGGCACGAGCUGAU | – | – | 5.37 nM | 11.2 nM
24 | CUGAGCUGAGGAUAUACAUGAGGAUCACCCAUGUGAAGUAGCUUGCGUACAGGCAGAUGUAGAAGGCAGUUCGG | – | – | 39.1 nM | 179 nM

Row | Sequence | apparent Kd [1] | apparent Kd [2] | apparent Kd [3] | apparent Kd [4]
25 | CCUGACGCAUCAGGAUAUGCUUACAUCCAUGUUGCAGAAGGGAUGCGUUCUGAAAACAUGAGGAUCACCCAUGUAAGCGGCCAA | 82 nM | 52.2 nM | – | –
26 | AGGAGACAUGAGGAUCACCCAUGUGCACGUGGAGGAGGAUAUGCUAGUAGAAGAUAGAAUGCAGAAGGCCUAAGAA | 72.9 nM | 84.8 nM | – | –
27 | UAUAUUAUUAUAGGAUAUGGAUAUGAUGCAUAUCCAGAAGGGUGAUUAUAAUAUUUUCUGUACAUGAGGAUCACCCAUGUUUAU | 141 nM | 41.6 nM | – | –
28 | GGUUGUAAUGUCAGCGAGUGUUAGAGAAGGUACAUGAGGAUCACCCAUGUACGUGAUCUUGCGAGUAAGGAUAUCUGUUAUUCA | – | – | 5.2 nM | 5.5 nM
29 | CGCUACGUUUCGUAGCAGUGUCAUCGAGAAGGCCCUGACAUGAGGAUCACCCAUGUUGUUACAUGGGAGGAUAUCGAUGAUACU | 13.4 nM | 5.25 nM | – | –
30 | UGUUGUAUUACAGGAUAUCUAGUAUUUUUAUCUAGAGAAGGGUAUUCACAUGAGGAUCACCCAUGUAUAUACGAGGAAGUUGUG | 33.1 nM | 33.2 nM | – | –
31 | GUACCUUAUGAGAAGGCGAUCAUAAAACAUGAUCGAGGAUAUCAUGUAAACAUGAGGAUCACCCAUGUAUGGGUAUUAUGGUAC | 68.7 nM | 17.5 nM | – | –
32 | ACAUGAGGAUCACCCAUGUACAUGGGUUUAAUUGUGUGUUACGAGGAUAUGUAUUUGAAUUUACAACAGAAGGUGUAUUACUGU | – | – | 811 nM | 610 nM
33 | GUAGCAUACAGAGGAUAUCUUAACCGGAAACGGACAUGAGGAUCACCCAUGUGGCGAAAGCCUAGGGAGAAGGCUGAAUGCUAC | 10.2 nM | 11.1 nM | – | –
34 | GGGUCACAUGAGGAUCACCCAUGUGAGGAUAUGAUACUAUGUACUUCGGUACAUAGUAUCAGAAGGCACAUAAA | – | – | 36.6 nM | 123 nM
35 | UCGUUGUCAGGAUAUCGUUAAUUUAGUUGUUUGUAUUAGUUCGAGAAGGGACAUGAGGAUCACCCAUGUUUGCU | – | – | 30.1 nM | 70.9 nM
36 | AAGGAAACCACAGGAUAUGGCUAGCAUAGCUAGCCAGAAGGGUGGUCGAAACCAUGUAAAUACAUGAGGAUCACCCAUGUGUCC | 189 nM | 271 nM | – | –
37 | CGCUGUCACGCAGGAUAUGCAUUGGAUUACAAUGCAGAAGGGCGAUUACAUGAGGAUCACCCAUGUGUCGACAGUGAAGAAGAG | – | 43 nM | – | –
38 | AGCGGUGCAGGAUAUGGCCGAUCCCACAUGAGGAUCACCCAUGUAAAUAAAAUAAGAUCUCCAGAAGGGCAUCGCA | – | – | 30.4 nM | 15.6 nM
39 | CCUCUACAUGAGGAUCACCCAUGUGAGGAUAUCUCGGAGCAGCCUAUUAAGGCGCUCCAGAGAAGGCACGUGUA | – | – | 19.3 nM | 28.3 nM
40 | CAGCAAAAGUAGAAGGCAGUACUGAUUCAGUACUGAGGAUAUACAUGAGGAUCACCCAUGUGUUCCAGCUGAAUAAUAAAAUAA | – | – | 8.89 nM | 116 nM
41 | UAGAAUCGAGGAUAUACAUGAGGAUCACCCAUGUGUUGCCGCGUGAUGUGUUUGUCAGGUAGAAGGCGAUUAUA | – | – | 64.4 nM | 266 nM
42 | CCAUUCAGAGGAUAUGCGCAUAGAUAAGACUUUGUUUCUUAACAUGAGGAUCACCCAUGUAGAAGGCUGUACCC | – | – | 24.1 nM | 21 nM
43 | GUCAGCUCGUGAGGAUAUACAACAUUGCUUCGGCAGUGUAUUAAGAUCACAUGAGGAUCACCCAUGUAGAAGGCACGAGCUGAU | – | – | 14.1 nM | 243 nM
44 | GCGGUAAAGAUCCAUUUUUACAACAUGAGGAUCACCCAUGUGCAGGAUAUCGAAUGUUUUAUAUUCGAGAAGGGCAAUUACCGC | – | – | 20.7 nM | 57.5 nM
45 | GAGGCCCAGGAAGGUAGAAUGAGCAGAAGGCAACGAAGCGUGAUCGACAUGAGGAUCACCCAUGUUGAGGAUAUGCGCCUCCAC | – | – | 63.1 nM | 178 nM
46 | CUCGGCGCACAGAAGGAUCGGUACAUGAGGAUCACCCAUGUAAGCAAAGAUAGGAUAUGUGGAGCUUACAGGGAAAUUGAACAA | 74.6 nM | 10.8 nM | – | –
47 | AUUGUGUGAGGAUAUUAAUAGUAAAUGAAUAGAAUUGUGAUUGAGAAGGCACAUGAGGAUCACCCAUGUUCCUU | – | – | 19 nM | 17.4 nM
48 | UCGUACAUUCGAGGAUAUCGGUGAUAAAUAAUACGAGAAGGCGAUUGUGGGAAUAACGCCUUAGACAUGAGGAUCACCCAUGUA | 72.4 nM | 62.6 nM | – | –
